Columns and labels:
[1] = system: Human immunodeficiency virus 1; experiment: Antiviral activity against HIV1 GRL98065p20 in MT4 cells assessed as inhibition of p24 Gag protein expression by MTT assay; type: functional, organism-based; details: Human immunodeficiency virus 1, MT4
How it was run: (§1)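 MT-4 cells (10^5/ml) infected with 100 TCID50s of wild-type or PI-resistant NL4-3 virus and incubated at 37°C with or without graded drug concentrations. On day 7, supernatant p24 Gag was measured by chemiluminescent enzyme immunoassay. […] Assays were run in duplicate or triplicate.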

[2] = system: Human immunodeficiency virus 1; experiment: Antiviral activity against HIV1 GRL98065p30 in MT4 cells assessed as inhibition of p24 Gag protein expression by MTT assay; type: functional, organism-based; details: Human immunodeficiency virus 1, MT4; how it was run: as §1
[3] = system: Human immunodeficiency virus 1; experiment: Antiviral activity against wild type HIV1 ERS104prc X4 in phytohemagglutininin-activated PBMCs assessed as inhibition of p24 Gag protein expression by MTT assay; type: functional, organism-based
How it was run: (§2)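 PHA-activated PBMCs (10^6/ml) infected with 50 TCID50s of each isolate and cultured with or without drug in 10-fold serial dilutions. The read-out was supernatant p24 Gag by chemiluminescent enzyme immunoassay. Assays were run in duplicate or triplicate, with one donor per experiment and three donors in total.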

[4] = system: Human immunodeficiency virus 1; experiment: Antiviral activity against HIV1 92UG029 X4 subtype A in phytohemagglutininin-activated PBMCs assessed as inhibition of p24 Gag protein expression by MTT assay; type: functional, organism-based
How it was run: (§3)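 PHA-activated PBMCs (10^6/ml) infected with 50 TCID50s of each isolate and cultured with or without drug in 10-fold serial dilutions. The read-out was supernatant p24 Gag by chemiluminescent enzyme immunoassay. […] Assays were run in duplicate or triplicate, with one donor per experiment and three donors in total.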

[5] = system: Human immunodeficiency virus 1; experiment: Antiviral activity against HIV1 BaL R5 subtype B in phytohemagglutininin-activated PBMCs assessed as inhibition of p24 Gag protein expression by MTT assay; type: functional, organism-based; how it was run: as §2
[6] = system: Human immunodeficiency virus 1; experiment: Antiviral activity against HIV1 97ZA003 R5 subtype C in phytohemagglutininin-activated PBMCs assessed as inhibition of p24 Gag protein expression by MTT assay; type: functional, organism-based; how it was run: as §3
[7] = system: Human immunodeficiency virus 1; experiment: Antiviral activity against HIV1 92TH019 R5 subtype E in phytohemagglutininin-activated PBMCs assessed as inhibition of p24 Gag protein expression by MTT assay; type: functional, organism-based; how it was run: as §3
[8] = system: Human immunodeficiency virus 1; experiment: Antiviral activity against HIV1 LAI in MT2 cells assessed as inhibition of p24 Gag protein expression by MTT assay; type: functional, organism-based; details: Human immunodeficiency virus 1, LAI
How it was run: (§4)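 MT-2 cells (2 × 10^4/ml) were infected with 100 TCID50s of the HIV-1LAI, HIV-2EHO or HIV-2ROD strain. They were cultured with serial drug concentrations at 37°C for 7 days. MTT was then added for 4 h at 37°C, formazan was dissolved in acidified isopropanol with 4% Triton X-100, and optical density was read. EC50 is the mean of three independent experiments, each run in duplicate.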

[9] = system: Human immunodeficiency virus 2; experiment: Antiviral activity against HIV2 EHO in MT2 cells assessed as inhibition of p24 Gag protein expression by MTT assay; type: functional, organism-based; details: Human immunodeficiency virus 2, EHO; how it was run: as §4
[10] = system: Human immunodeficiency virus 2; experiment: Antiviral activity against HIV2 ROD in MT2 cells assessed as inhibition of p24 Gag protein expression by MTT assay; type: functional, organism-based; details: Human immunodeficiency virus 2, ROD; how it was run: as §4
[11] = Cytotoxicity against human MT2 cells assessed as inhibition of p24 Gag protein expression by MTT assay; type: cell-based
[12] = system: Human immunodeficiency virus 1; experiment: Antiviral activity against ritonavir-resistant HIV1 in MT4 cells assessed as inhibition of p24 Gag protein expression by MTT assay; type: functional, organism-based; details: Human immunodeficiency virus 1, MT4; how it was run: as §1
[13] = system: Human immunodeficiency virus 1; experiment: Antiviral activity against idinavir-resistant HIV1 in MT4 cells assessed as inhibition of p24 Gag protein expression by MTT assay; type: functional, organism-based; details: Human immunodeficiency virus 1, MT4; how it was run: as §1
[14] = system: Human immunodeficiency virus 1; experiment: Antiviral activity against nelfinavir-resistant HIV1 in MT4 cells assessed as inhibition of p24 Gag protein expression by MTT assay; type: functional, organism-based; details: Human immunodeficiency virus 1, MT4; how it was run: as §1
[15] = system: Human immunodeficiency virus 1; experiment: Antiviral activity against atazanavir-resistant HIV1 in MT4 cells assessed as inhibition of p24 Gag protein expression by MTT assay; type: functional, organism-based; details: Human immunodeficiency virus 1, MT4; how it was run: as §1
[16] = system: Human immunodeficiency virus 1; experiment: Antiviral activity against lopinavir-resistant HIV1 in MT4 cells assessed as inhibition of p24 Gag protein expression by MTT assay; type: functional, organism-based; details: Human immunodeficiency virus 1, MT4; how it was run: as §1
[17] = system: Human immunodeficiency virus 1; experiment: Antiviral activity against amprenavir-resistant HIV1 in MT4 cells assessed as inhibition of p24 Gag protein expression by MTT assay; type: functional, organism-based; details: Human immunodeficiency virus 1, MT4; how it was run: as §1
[18] = system: Human immunodeficiency virus 1; experiment: Antiviral activity against HIV1 GRL98065p40 in MT4 cells assessed as inhibition of p24 Gag protein expression by MTT assay; type: functional, organism-based; details: Human immunodeficiency virus 1, MT4; how it was run: as §1
[19] = system: Human immunodeficiency virus 1; experiment: Antiviral activity against HIV1 MDR/TM X4 in phytohemagglutininin-activated PBMCs assessed as inhibition of p24 Gag protein expression by MTT assay; type: functional, organism-based; how it was run: as §3
[20] = system: Human immunodeficiency virus 1; experiment: Antiviral activity against HIV1 MDR/MM R5 in phytohemagglutininin-activated PBMCs assessed as inhibition of p24 Gag protein expression by MTT assay; type: functional, organism-based; how it was run: as §3
[21] = system: Human immunodeficiency virus 1; experiment: Antiviral activity against HIV1 MDR/JSL R5 in phytohemagglutininin-activated PBMCs assessed as inhibition of p24 Gag protein expression by MTT assay; type: functional, organism-based; how it was run: as §3
[22] = system: Human immunodeficiency virus 1; experiment: Antiviral activity against HIV1 MDR/B X4 in phytohemagglutininin-activated PBMCs assessed as inhibition of p24 Gag protein expression by MTT assay; type: functional, organism-based; how it was run: as §3
[23] = system: Human immunodeficiency virus 1; experiment: Antiviral activity against HIV1 92UG037 subtype A R5 in phytohemagglutininin-activated PBMCs assessed as inhibition of p24 Gag protein expression by MTT assay; type: functional, organism-based; how it was run: as §3
[24] = system: Human immunodeficiency virus 1; experiment: Antiviral activity against saquinavir-resistant HIV1 in MT4 cells assessed as inhibition of p24 Gag protein expression by MTT assay; type: functional, organism-based; details: Human immunodeficiency virus 1, MT4; how it was run: as §1
[25] = system: Human immunodeficiency virus 1; experiment: Antiviral activity against HIV1 NL4-3 in MT4 cells by MTT assay; type: functional, organism-based; details: Human immunodeficiency virus 1, NL4-3, MT4
[26] = system: Human immunodeficiency virus 1; experiment: Antiviral activity against HIV1 MDR/C X4 in phytohemagglutininin-activated PBMCs assessed as inhibition of p24 Gag protein expression by MTT assay; type: functional, organism-based; how it was run: as §3
[27] = system: Human immunodeficiency virus 1; experiment: Antiviral activity against HIV1 MDR/G X4 in phytohemagglutininin-activated PBMCs assessed as inhibition of p24 Gag protein expression by MTT assay; type: functional, organism-based; how it was run: as §2

| Compound | EC50 [1] | EC50 [2] | EC50 [3] | EC50 [4] | EC50 [5] | EC50 [6] | EC50 [7] | EC50 [8] | EC50 [9] | EC50 [10] | CC50 [11] | EC50 [12] | EC50 [13] | EC50 [14] | EC50 [15] | EC50 [17] | EC50 [18] | EC50 [19] | EC50 [20] | EC50 [23] | further results |
| --- | --- | --- | --- | --- | --- | --- | --- | --- | --- | --- | --- | --- | --- | --- | --- | --- | --- | --- | --- | --- | --- |
| Cc1cccc(C)c1OCC(=O)N[C@@H](Cc1ccccc1)[C@@H](O)C[C@H](Cc1ccccc1)NC(=O)[C@H](C(C)C)N1CCCNC1=O [LOPINAVIR] | 34 nM | 60 nM | 7 nM | 7 nM | 5.3 nM | 7.3 nM | 3.3 nM | 7 nM | 2.6 nM | 4.9 nM | > 100000 nM | – | – | – | – | – | – | – | – | – | – |
| CC(C)CN(C[C@@H](O)[C@H](Cc1ccccc1)NC(=O)O[C@H]1CCOC1)S(=O)(=O)c1ccc(N)cc1 | 58 nM | 330 nM | 29 nM | 46 nM | – | 33 nM | 21 nM | 36 nM | 250 nM | 570 nM | > 100000 nM | 280 nM | 170 nM | 60 nM | 200 nM | > 1000 nM | > 1000 nM | 300 nM | 480 nM | 27 nM | EC50 [16]: 310 nM; EC50 [21]: 430 nM; EC50 [22]: 360 nM; EC50 [24]: 330 nM |
| Cc1c(O)cccc1C(=O)N[C@@H](CSc1ccccc1)[C@H](O)CN1C[C@H]2CCCC[C@H]2C[C@H]1C(=O)NC(C)(C)C | 80 nM | 270 nM | – | 43 nM | 18 nM | 37 nM | 29 nM | 32 nM | 30 nM | 240 nM | 8100 nM | – | – | – | – | – | – | – | – | 56 nM | EC50 [25]: 33 nM |
| CC(C)(C)NC(=O)[C@@H]1CN(Cc2cccnc2)CCN1C[C@@H](O)C[C@@H](Cc1ccccc1)C(=O)N[C@H]1c2ccccc2C[C@H]1O | 40 nM | 59 nM | 24 nM | 44 nM | 22 nM | 37 nM | 21 nM | 48 nM | 24 nM | 54 nM | 69800 nM | 250 nM | > 1000 nM | 270 nM | 388 nM | 200 nM | 280 nM | > 1000 nM | > 1000 nM | 34 nM | EC50 [16]: > 1000 nM; EC50 [21]: > 1000 nM; EC50 [22]: > 1000 nM; EC50 [26]: > 1000 nM; EC50 [27]: 640 nM; EC50 [24]: > 1000 nM |
| CC(C)CN(C[C@@H](O)[C@H](Cc1ccccc1)NC(=O)O[C@H]1CO[C@H]2OCC[C@H]21)S(=O)(=O)c1ccc2c(c1)OCO2 | 3.8 nM | 8 nM | 0.5 nM | 0.5 nM | 0.2 nM | 0.5 nM | 0.3 nM | 0.5 nM | 3.2 nM | 4.5 nM | 35700 nM | 2.5 nM | 3.7 nM | 2.4 nM | 1.5 nM | 32 nM | 180 nM | 3.2 nM | 3.8 nM | 0.4 nM | EC50 [16]: 7.5 nM; EC50 [21]: 6 nM; EC50 [22]: 3.9 nM; EC50 [26]: 2.7 nM; EC50 [27]: 3.4 nM; EC50 [24]: 6 nM; EC50 [25]: 0.3 nM |
| CC(C)c1nc(CN(C)C(=O)N[C@H](C(=O)N[C@@H](Cc2ccccc2)C[C@H](O)[C@H](Cc2ccccc2)NC(=O)OCc2cncs2)C(C)C)cs1 [RITONAVIR] | 130 nM | 300 nM | – | 71 nM | – | 39 nM | 30 nM | 54 nM | 210 nM | 260 nM | – | – | – | – | – | – | – | – | – | 41 nM | EC50 [25]: 33 nM |
| CC(C)CN(C[C@@H](O)[C@H](Cc1ccccc1)NC(=O)O[C@H]1CO[C@H]2OCC[C@H]21)S(=O)(=O)c1ccc(N)cc1 | 21 nM | 36 nM | 3.8 nM | – | – | – | – | 3.9 nM | 8 nM | 6.8 nM | 83100 nM | 18 nM | 15 nM | 3.3 nM | 3.4 nM | 330 nM | 210 nM | 4.3 nM | 16 nM | – | EC50 [21]: 27 nM; EC50 [22]: 40 nM; EC50 [26]: 9 nM; EC50 [27]: 7 nM; EC50 [24]: 5.8 nM |
